From ChEMBL document CHEMBL3758146, “Synthesis and biological evaluation of quinazolin-4(3H)-one derivatives bearing dithiocarbamate side chain at C2-position as potential antitumor agents” (Eur J Med Chem, 2016)
pIC50: −log10 of the molar value. Calls of active or inactive are those of the source. No cut-off for these calls is given here.

Tests used:
[1] = test system: A549; test: Antiproliferative activity against human A549 cells after 72 hrs by MTS assay; format: functional, cell-based; conditions: A549, 72 h
How it was run: (§1)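 MTS (CellTiter 96 AQueous One) read-out after 72 h exposure; compounds first screened at 50 µM, with ≥50% inhibition versus vehicle-treated cells counted as active. Actives were then tested at various concentrations to give IC50 (concentration causing 50% proliferation inhibition). Triplicate wells, three independent experiments, mean ± SD. 5-FU as positive control.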

[2] = test system: MCF7; test: Antiproliferative activity against human MCF7 cells after 72 hrs by MTS assay; format: functional, cell-based; conditions: MCF7, 72 h; how it was run: as §1
[3] = test system: HeLa; test: Antiproliferative activity against human HeLa cells after 72 hrs by MTS assay; format: functional, cell-based; how it was run: as §1
[4] = test system: HT-29; test: Antiproliferative activity against human HT-29 cells after 72 hrs by MTS assay; format: functional, cell-based; conditions: HT-29, 72 h; how it was run: as §1
[5] = Antiproliferative activity against human HCT116 cells after 72 hrs by MTS assay; format: functional, cell-based; conditions: HCT-116, 72 h; how it was run: as §1
[6] = test system: CA46; test: Cytotoxicity against human CA46 cells assessed as growth inhibition after 24 hrs by coulter counter analysis; format: functional, cell-based; conditions: CA46, 24 h
[7] = test system: MCF7; test: Cytotoxicity against human MCF7 cells assessed as growth inhibition after 48 hrs by sulforhodamine B assay; format: functional, cell-based; conditions: MCF7, 48 h
[8] = test system: HT-29; test: Induction of spindle assembly checkpoint in human HT-29 cells assessed as mitotic index after 2 hrs by immunostaining assay (reference value: 2.47 +/- 0.71); format: functional
[9] = test system: HT-29; test: Induction of spindle assembly checkpoint in human HT-29 cells assessed as mitotic index after 4 hrs by immunostaining assay (reference value: 3.13 +/- 1.01); format: functional
[10] = test system: HT-29; test: Induction of spindle assembly checkpoint in human HT-29 cells assessed as mitotic index after 8 hrs by immunostaining assay (reference value: 2.81 +/- 0.82); format: functional
[11] = test system: HT-29; test: Induction of DNA damage in human HT-29 cells assessed as gamma-H2AX foci formation at 2 uM after 1 to 2 hrs by DAPI staining based indirect immunofluorescence assay; format: functional, cell-based
How it was run: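 HT29 cells exposed 1 or 2 h, DMSO as diluent control. After fixation, cells immunostained with mouse monoclonal anti-γ-H2AX (clone JBW301, 1:1500) and DNA counterstained with DAPI. γ-H2AX foci scored by indirect immunofluorescence.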

[12] = test system: HT-29; test: Induction of DNA damage in human HT-29 cells assessed as increase in gamma-H2AX protein level at 2 uM after 1 to 2 hrs by Western blot analysis; format: functional, cell-based
How it was run: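 HT29 cells treated 1 or 2 h, DMSO as diluent control. Total lysates immunoblotted for γ-H2AX (15 kDa), with β-actin (42 kDa) as loading reference; both probed on separate sections of one membrane.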

[13] = test system: HT-29; test: Cell cycle arrest in human HT-29 cells assessed as accumulation at G0/G1 phase at 0.18 uM after 24 hrs by propidium iodide staining based FACS analysis (reference value: 50.25 +/- 1.19%); format: functional
[14] = test system: HT-29; test: Cell cycle arrest in human HT-29 cells assessed as accumulation at S phase at 0.18 uM after 24 hrs by propidium iodide staining based FACS analysis (reference value: 33.05 +/- 2.22%); format: functional
[15] = test system: HT-29; test: Cell cycle arrest in human HT-29 cells assessed as accumulation at G2/M phase at 0.18 uM after 24 hrs by propidium iodide staining based FACS analysis (reference value: 16.7 +/- 1.55%); format: functional
[16] = test system: HT-29; test: Upregulation of phosphorylated BubR1 level in human HT-29 cells after 16 hrs by immuno-blot analysis; format: functional, cell-based
[17] = test system: HT-29; test: Cell cycle arrest in human HT-29 cells assessed as accumulation at G0/G1 phase at IC50 after 24 hrs by propidium iodide staining based FACS analysis (reference value: 50.25 +/- 1.19%); format: functional
[18] = test system: HT-29; test: Cell cycle arrest in human HT-29 cells assessed as accumulation at S phase at IC50 after 24 hrs by propidium iodide staining based FACS analysis (reference value: 33.05 +/- 2.22%); format: functional
[19] = test system: HT-29; test: Cell cycle arrest in human HT-29 cells assessed as accumulation at G2/M phase at IC50 after 24 hrs by propidium iodide staining based FACS analysis (reference value: 16.7 +/- 1.55%); format: functional
[20] = test system: HT-29; test: Induction of DNA damage in human HT-29 cells assessed as gamma-H2AX foci formation after 1 to 2 hrs by DAPI staining based indirect immunofluorescence assay; format: functional, cell-based
How it was run: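 HT29 cells treated 1 or 2 h alongside CPT (2 µM) and DMSO diluent, fixed, immunostained with mouse monoclonal anti-γ-H2AX (clone JBW301, 1:1500) and counterstained with DAPI for DNA; γ-H2AX foci scored by indirect immunofluorescence.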

[21] = test system: HT-29; test: Induction of spindle assembly checkpoint in human HT-29 cells assessed as mitotic index after 16 hrs by immunostaining assay (reference value: 2.87 +/- 0.82); format: functional
[22] = molecular target: T1, Tubulin (Sus scrofa) (UniProt P02554+P02550); test: Induction of porcine neuronal tubulin polymerization at 10 uM after 60 mins by spectrometric analysis; format: protein assay
T1 sequence (P02550 whole entry, looked up): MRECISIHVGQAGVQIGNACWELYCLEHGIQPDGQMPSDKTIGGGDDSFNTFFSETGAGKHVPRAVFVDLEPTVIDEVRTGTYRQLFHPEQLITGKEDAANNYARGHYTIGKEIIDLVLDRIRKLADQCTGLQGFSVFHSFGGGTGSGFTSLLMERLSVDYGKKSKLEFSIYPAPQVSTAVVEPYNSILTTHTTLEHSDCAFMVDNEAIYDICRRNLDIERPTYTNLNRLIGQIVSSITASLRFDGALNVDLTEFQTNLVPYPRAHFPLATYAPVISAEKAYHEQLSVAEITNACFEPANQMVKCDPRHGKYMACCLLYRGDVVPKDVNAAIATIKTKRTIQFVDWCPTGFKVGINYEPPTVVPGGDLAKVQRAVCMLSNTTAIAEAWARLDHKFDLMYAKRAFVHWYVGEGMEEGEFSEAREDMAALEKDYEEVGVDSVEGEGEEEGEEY
T1 sequence (P02554 whole entry, looked up): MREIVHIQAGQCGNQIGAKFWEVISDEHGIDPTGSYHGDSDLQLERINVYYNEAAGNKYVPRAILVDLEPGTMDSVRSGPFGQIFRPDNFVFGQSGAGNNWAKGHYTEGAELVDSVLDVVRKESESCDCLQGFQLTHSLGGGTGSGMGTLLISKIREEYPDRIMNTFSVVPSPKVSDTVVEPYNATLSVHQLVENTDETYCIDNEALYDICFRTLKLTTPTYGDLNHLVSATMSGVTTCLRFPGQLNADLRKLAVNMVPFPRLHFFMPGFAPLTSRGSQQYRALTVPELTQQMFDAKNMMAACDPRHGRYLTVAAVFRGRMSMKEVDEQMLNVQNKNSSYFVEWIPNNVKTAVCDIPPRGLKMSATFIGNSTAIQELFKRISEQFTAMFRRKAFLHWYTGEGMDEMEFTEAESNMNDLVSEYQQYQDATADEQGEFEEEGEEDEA
How it was run: (§2)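 Cell-free tubulin polymerization run by a commercial kit protocol; assembly followed as rise in absorbance at 340 nm over 60 min at 37 °C, with Taxol as reference.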

[23] = molecular target: T1, Tubulin (Sus scrofa); test: Induction of porcine neuronal tubulin polymerization at 15 uM after 60 mins by spectrometric analysis; format: protein assay; how it was run: as §2
[24] = test system: HT-29; test: Induction of DNA damage in human HT-29 cells assessed as increase in gamma-H2AX protein level after 1 to 2 hrs by Western blot analysis; format: functional, cell-based
How it was run: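 Total lysates of HT29 cells treated 1 or 2 h, with CPT (2 µM) and DMSO diluent as comparators, immunoblotted for γ-H2AX (15 kDa), with β-actin (42 kDa) as loading control probed on a separate section of the same membrane.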

SMILES | pIC50 [1] | pIC50 [2] | pIC50 [3] | pIC50 [4] | pIC50 [5] | other results
COc1ccccc1CNC(=S)SCc1nc2ccccc2c(=O)[nH]1 | 4.92 | 4.83 | 4.78 | 4.91 | 4.51 | –
O=c1[nH]c(CSC(=S)NCc2cccs2)nc2ccccc12 | 4.59 | 4.62 | 4.58 | 4.79 | 4.79 | –
O=c1c2cc(Cl)ccc2nc(/C=C/c2ccccc2)n1-c1ncccn1 | – | – | – | – | – | pIC50 [6]: 6.00; pIC50 [7]: 6.47
CC[C@@]1(O)C(=O)OCc2c1cc1n(c2=O)Cc2cc3ccccc3nc2-1 [CAMPTOTHECIN] | – | – | – | – | – | Activity_index [8]: 1.55; Activity_index [9]: 1.11; Activity_index [10]: 0.33; Activity [11]: Active; Activity [12]: Active
CC(=O)O[C@H]1C(=O)[C@@]2(C)[C@H]([C@H](OC(=O)c3ccccc3)[C@]3(O)C[C@H](OC(=O)[C@H](O)[C@@H](NC(=O)c4ccccc4)c4ccccc4)C(C)=C1C3(C)C)[C@]1(OC(C)=O)CO[C@@H]1C[C@@H]2O [PACLITAXEL] | – | – | – | – | – | Activity [13]: 1.7%; Activity [14]: 17.6%; Activity [15]: 80.71%; Activity [16]: Active
COc1ccc(CNC(=S)SCc2nc3ccccc3c(=O)[nH]2)cc1 | 5.14 | 4.96 | 4.91 | 5.26 | 4.64 | Activity [17]: 16.45%; Activity [18]: 28.25%; Activity [19]: 55.31%; Activity [20]: inactive; Activity_index [8]: 4.66; Activity_index [9]: 7.75; Activity_index [10]: 10.15; Activity_index [21]: 37.85; Activity [22]: inactive; Activity [23]: Active; Activity [24]: inactive; Activity [16]: Active
O=c1[nH]c(CSC(=S)NCc2ccc(F)cc2F)nc2ccccc12 | 4.51 | 4.69 | 4.70 | 4.81 | 4.65 | –
COc1ccc(CNC(=S)SCc2nc3ccccc3c(=O)[nH]2)c(OC)c1 | 4.98 | 4.87 | 4.80 | 5.00 | 4.59 | –
O=c1[nH]c(CSC(=S)NCc2ccc3c(c2)OCO3)nc2ccccc12 | 4.35 | 4.66 | 4.69 | 4.72 | 4.47 | –
O=c1[nH]c(CSC(=S)NCc2ccco2)nc2ccccc12 | 4.37 | < 4.30 | 4.51 | 4.47 | 4.61 | –
O=c1[nH]c(CSC(=S)NCc2ccc(Cl)cc2Cl)nc2ccccc12 | 4.89 | < 4.30 | 4.54 | 4.94 | 4.53 | –
COc1cc(CNC(=S)SCc2nc3ccccc3c(=O)[nH]2)cc(OC)c1OC | 4.98 | 5.05 | 4.64 | 5.15 | 4.76 | –
COC(=O)Nc1nc2cc(C(=O)c3cccs3)ccc2[nH]1 [NOCODAZOLE] | – | – | – | – | – | Activity_index [8]: 5.22; Activity_index [9]: 11.4; Activity_index [10]: 25.61; Activity_index [21]: 64.81
O=c1[nH]c(CSC(=S)NCc2ccccn2)nc2ccccc12 | < 4.30 | < 4.30 | < 4.30 | < 4.30 | < 4.30 | –
O=c1[nH]c(CSC(=S)NCc2ccccc2)nc2ccccc12 | 4.62 | 4.50 | 4.97 | 4.84 | 4.74 | –
O=c1[nH]c(CSC(=S)NCc2ccc(Cl)cc2)nc2ccccc12 | < 4.30 | < 4.30 | < 4.30 | < 4.30 | < 4.30 | –
O=c1[nH]c(CSC(=S)NCc2ccccc2F)nc2ccccc12 | 4.67 | 4.69 | 4.88 | 4.78 | 4.69 | –
O=c1[nH]c(CSC(=S)NCc2cccnc2)nc2ccccc12 | 4.83 | 4.69 | 4.96 | 4.85 | 4.95 | –
O=c1[nH]c(CSC(=S)NCc2ccc(C(F)(F)F)nc2)nc2ccccc12 | 4.89 | 4.72 | 4.55 | 4.78 | 4.78 | –
O=c1[nH]c(CSC(=S)NCc2ccncc2)nc2ccccc12 | 5.21 | 4.79 | 4.90 | 4.80 | 5.18 | –
Cc1ccc(CNC(=S)SCc2nc3ccccc3c(=O)[nH]2)cc1 | 4.49 | 4.67 | 4.68 | 4.79 | 4.64 | –
O=c1[nH]cc(F)c(=O)[nH]1 [FLUOROURACIL] | – | – | – | – | – | Activity [17]: 5.42%; Activity [18]: 91.11%; Activity [19]: 3.48%; Activity_index [8]: 2.28; Activity_index [9]: 2.09; Activity_index [10]: 0.29; Activity_index [21]: 0.23
O=c1[nH]c(CSC(=S)NCc2ccc(Br)cc2)nc2ccccc12 | 4.74 | 4.41 | 4.64 | 4.49 | 4.34 | –
O=c1[nH]c(CSC(=S)NCc2ccc([N+](=O)[O-])cc2)nc2ccccc12 | 4.94 | 4.71 | 4.55 | 4.76 | 4.79 | –
O=c1[nH]c(CSC(=S)NCc2ccc(F)cc2)nc2ccccc12 | 4.97 | 4.76 | 4.67 | 4.73 | 4.70 | –
